ChEMBL document CHEMBL1139358, “Potent and orally bioavailable CCR4 antagonists: Synthesis and structure-activity relationship study of 2-aminoquinazolines” (Bioorg Med Chem, 2009)
One block for each compound: values may come before it.

Key:
[1] = target: T1, C-C chemokine receptor type 4 (Homo sapiens, UniProt P51679); test: Antagonist activity at human CCR4 receptor expressed in mouse B300-19 cells assessed as CCL22-induced [35S]GTPgammaS binding; format: functional, cell-based
T1 sequence (P51679 whole entry): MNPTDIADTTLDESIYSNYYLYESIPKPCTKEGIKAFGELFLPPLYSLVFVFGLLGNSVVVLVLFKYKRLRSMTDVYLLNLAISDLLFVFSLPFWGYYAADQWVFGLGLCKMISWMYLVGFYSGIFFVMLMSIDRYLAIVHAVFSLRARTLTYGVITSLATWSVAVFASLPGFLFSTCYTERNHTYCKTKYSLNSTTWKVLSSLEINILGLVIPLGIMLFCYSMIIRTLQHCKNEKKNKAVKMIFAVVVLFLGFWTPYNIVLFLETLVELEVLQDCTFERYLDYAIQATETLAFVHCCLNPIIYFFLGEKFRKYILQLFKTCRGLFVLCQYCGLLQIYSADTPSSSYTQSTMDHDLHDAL
Procedure, shortened: (§1)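 B300-19 pre-B cell membranes stably expressing human CCR4 (1 µg protein/well), incubated 1.5 h at 25 °C with 150 pM [35S]GTPγS, 2 µM GDP, 3 nM MDC (CCL22), WGA SPA beads, in HEPES-NaOH pH 7.05, NaCl, MgCl2, BSA buffer. Scintillation counting. Percent inhibition from no-compound and no-CCL22 control wells. Duplicate wells, four test concentrations.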

[2] = target: T2, C-C chemokine receptor type 4 (Homo sapiens) (UniProt P51679); test: Antagonist activity at human CCR4 receptor expressed in mouse B300-19 cells assessed as CCL22-induced chemotaxis at 1 uM; format: functional, cell-based
T2 sequence (whole entry): T1 sequence (P51679 whole entry)
Procedure, shortened: (§2)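 Stable CCR4 transfectants of B300-19 cells (human or mouse receptor) at 5 × 10^6 cells/mL in RPMI 1640 with 0.1% BSA, pretreated with test compound. Cells placed above 5-µm polycarbonate filters, with 3 nM human (human CCR4 cells) or 1 nM mouse (mouse CCR4 cells) CCL22 below. Migration for 3 h at 37 °C, 5% CO2. Migrated cells quantified by ATP bioluminescence. Triplicates, four concentrations.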

Mus musculus [3] = test: Antiinflammatory activity against oxazolone-induced contact hypersensitivity in BALB/c mouse model of acute dermatitis assessed as inhibition of ear swelling at 30 mg/kg, sc qd; format: functional; settings: route subcutaneous
Procedure, shortened: (§3)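 Female BALB/c mice, 7 weeks, n = 5, sensitized with 3% oxazolone in ethanol on the shaved abdomen. Challenged on day 6 with 1% oxazolone on the right ear. Ear thickness gauged 20 h after challenge. Twice-daily dosing was given 30 min before and 8 h after challenge. Single doses were given after challenge only (8 h or 12 h). Percent inhibition of swelling calculated against control and vehicle groups.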

Mus musculus [4] = test: Antiinflammatory activity against oxazolone-induced contact hypersensitivity in BALB/c mouse model of acute dermatitis assessed as inhibition of ear swelling at 10 mg/kg, po qd; format: functional; procedure, shortened: as §3
Mus musculus [5] = test: Antiinflammatory activity against oxazolone-induced contact hypersensitivity in BALB/c mouse model of acute dermatitis assessed as inhibition of ear swelling at 100 mg/kg, po qd; format: functional; procedure, shortened: as §3
[6] = Tmax in BALB/c mouse at 30 mg/kg, po administered as single dose; format: ADME, organism-based; parameters: dose 30 mg/kg, route oral; settings: in vivo
[7] = Cmax in BALB/c mouse at 30 mg/kg, po administered as single dose; format: ADME, organism-based; parameters: dose 30 mg/kg, route oral; settings: in vivo
Mus musculus [8] = test: AUC (0 to 24 hrs) in BALB/c mouse at 30 mg/kg, po administered as single dose; format: ADME, organism-based, Plasma; parameters: time < 24 hr, dose 30 mg/kg, route oral; settings: in vivo
[9] = Tmax in BALB/c mouse at 100 mg/kg, po administered as single dose; format: ADME, organism-based; parameters: dose 100 mg/kg, route oral; settings: in vivo
[10] = Cmax in BALB/c mouse at 100 mg/kg, po administered as single dose; format: ADME, organism-based; parameters: dose 100 mg/kg, route oral; settings: in vivo
Mus musculus [11] = test: AUC (0 to 24 hrs) in BALB/c mouse at 100 mg/kg, po administered as single dose; format: ADME, organism-based, Plasma; parameters: time < 24 hr, dose 100 mg/kg, route oral; settings: in vivo
Mus musculus [12] = test: Antiinflammatory activity against oxazolone-induced contact hypersensitivity in BALB/c mouse model of acute dermatitis assessed as inhibition of ear swelling at 30 mg/kg, po qd; format: functional; procedure, shortened: as §3
[13] = target: T2, C-C chemokine receptor type 4 (Homo sapiens); test: Antagonist activity at human CCR4 receptor expressed in mouse B300-19 cells assessed as CCL22-induced [35S]GTPgammaS binding at 1 uM; format: functional, cell-based; procedure, shortened: as §1
Mus musculus [14] = test: Antiinflammatory activity against oxazolone-induced contact hypersensitivity in BALB/c mouse model of acute dermatitis assessed as inhibition of ear swelling at 100 mg/kg, po bid; format: functional; procedure, shortened: as §3
[15] = Antagonist activity at human CCR4 receptor expressed in mouse B300-19 cells assessed as CCL22-induced chemotaxis
[16] = Antagonist activity at mouse CCR4 receptor expressed in mouse B300-19 cells assessed as CCL22-induced chemotaxis
[17] = target: T3, C-C chemokine receptor type 4 (Mus musculus) (UniProt P51680); test: Antagonist activity at mouse CCR4 receptor expressed in mouse B300-19 cells assessed as CCL22-induced chemotaxis at 1 uM; format: functional, cell-based; procedure, shortened: as §2
T3 sequence (whole entry): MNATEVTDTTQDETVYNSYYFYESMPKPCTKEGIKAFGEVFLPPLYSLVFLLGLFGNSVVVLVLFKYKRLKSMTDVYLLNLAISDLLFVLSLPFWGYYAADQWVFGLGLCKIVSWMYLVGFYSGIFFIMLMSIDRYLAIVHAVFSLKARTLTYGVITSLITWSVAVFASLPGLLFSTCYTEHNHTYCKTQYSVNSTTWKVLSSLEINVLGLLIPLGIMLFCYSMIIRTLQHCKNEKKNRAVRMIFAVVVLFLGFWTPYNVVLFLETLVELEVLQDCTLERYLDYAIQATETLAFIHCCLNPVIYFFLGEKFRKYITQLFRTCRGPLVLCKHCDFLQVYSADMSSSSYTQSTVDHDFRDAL

Mus musculus [18] = test: Antiinflammatory activity against oxazolone-induced contact hypersensitivity in BALB/c mouse model of acute dermatitis assessed as inhibition of ear swelling at 30 mg/kg, po bid; format: functional; procedure, shortened: as §3
Mus musculus [19] = test: Antiinflammatory activity against oxazolone-induced contact hypersensitivity in BALB/c mouse model of acute dermatitis assessed as inhibition of ear swelling at 30 mg/kg, sc bid; format: functional; settings: route subcutaneous; procedure, shortened: as §3

SMILES: COc1cc2nc(N3CCC(N4CCCC(CO)C4)CC3)nc(NCCc3ccc(Cl)cc3)c2cc1OC (stereo not given)
IC50 [1]: 61 nM
inhibition [2]: 43%

SMILES: COc1cc2nc(N3CCC(N4CCCC(CO)C4)CC3)nc(N(C)CCc3ccc(Cl)cc3)c2cc1OC (stereo not given)
inhibition [13]: 23%

SMILES: COc1cc2nc(N3CCC(N4CCCC4)CC3)nc(NC3CCCCCC3)c2cc1OC
inhibition in vivo at 30 mg/kg (Mus musculus [3]): 39%
inhibition in vivo at 100 mg/kg (Mus musculus [14]): 8%
IC50 [15]: 200 nM
IC50 [16]: 130 nM

SMILES: COc1cc2nc(N3CCC(N4CCCC(CO)C4)CC3)nc(-c3ccc(Cl)cc3)c2cc1OC (stereo not given)
IC50 [1]: > 1000 nM

SMILES: COc1cc2nc(N3CCC(N4CCCC(CO)C4)CC3)nc(NC3CCS(=O)(=O)CC3)c2cc1OC (stereo not given)
inhibition [13]: 0%

SMILES: COc1cc2nc(N3CCC(N4CCCC(CO)C4)CC3)nc(NC3CCOCC3)c2cc1OC (stereo not given)
inhibition [13]: 4%

SMILES: COc1cc2nc(N3CCC(N4CCCC(CO)C4)CC3)nc(C(O)c3ccc(Cl)cc3)c2cc1OC (stereo not given)
inhibition [13]: 7%

SMILES: COc1cc2nc(N3CCC(N4CCCCC4)CC3)nc(NC3CCCCCC3)c2cc1OC
inhibition in vivo at 30 mg/kg (Mus musculus [18]): 2%

SMILES: COc1cc2nc(N3CCC(N4CCCC(CO)C4)CC3)nc(NS(=O)(=O)c3ccc(Cl)cc3)c2cc1OC (stereo not given)
inhibition [13]: 5%

SMILES: COc1cc2nc(N3CCC(N4CCCC(CO)C4)CC3)nc(NC3CCCCCC3)c2cc1OC (stereo not given)
IC50 [1]: 30 nM
inhibition in vivo at 30 mg/kg (Mus musculus [18]): 11%

SMILES: COc1cc2nc(N3CCC(N4CCCC(CO)C4)CC3)nc(C(=O)c3ccc(Cl)cc3)c2cc1OC (stereo not given)
inhibition [13]: 42%

SMILES: COc1cc2nc(N3CCC(N4CCCC(CO)C4)CC3)nc(N3CCc4cc(Cl)ccc43)c2cc1OC (stereo not given)
inhibition [13]: 40%

SMILES: COc1cc2nc(N3CCC(N4CCCC(CO)C4)CC3)nc(NCCCc3ccc(Cl)cc3)c2cc1OC (stereo not given)
IC50 [1]: 180 nM

Further lines, with some results ahead:

IC50 [1]: 52 nM
SMILES: COCC1CCCN(C2CCN(c3nc(Nc4ccc(Cl)cc4)c4cc(OC)c(OC)cc4n3)CC2)C1 (stereo not given)

IC50 [1]: 19 nM
Tmax [6]: 2 h
Cmax [7]: 139 ng/mL
AUC (Mus musculus [8]): 1010 ng·h/mL
Tmax [9]: 2 h
Cmax [10]: 262 ng/mL
AUC (Mus musculus [11]): 1750 ng·h/mL
SMILES: COc1cc2nc(N3CCC(N4CCCC(CO)C4)CC3)nc(Nc3ccc(Cl)cc3)c2cc1OC (stereo not given)
inhibition in vivo at 30 mg/kg (Mus musculus [3]): 44%
inhibition in vivo at 10 mg/kg (Mus musculus [4]): 13%
inhibition in vivo at 100 mg/kg (Mus musculus [5]): 39%
inhibition in vivo at 30 mg/kg (Mus musculus [12]): 17%

IC50 [1]: 100 nM
inhibition [17]: 50%
SMILES: COc1cc2nc(N3CCC(N4CCOC(CO)C4)CC3)nc(Nc3ccc(Cl)cc3)c2cc1OC (stereo not given)

IC50 [1]: 87 nM
SMILES: COc1cc2nc(N3CCC(N4CCCC(CO)C4)CC3)nc(NCc3ccc(Cl)cc3)c2cc1OC (stereo not given)

IC50 [1]: 100 nM
SMILES: COc1cc2nc(N3CCC(N4CCCC(OC)C4)CC3)nc(Nc3ccc(Cl)cc3)c2cc1OC (stereo not given)

IC50 [15]: 110 nM
IC50 [16]: 130 nM
SMILES: COc1cc2nc(N3CCC(N4CCCC4)CC3)nc(Nc3ccc(Cl)cc3)c2cc1OC
inhibition in vivo at 30 mg/kg (Mus musculus [18]): 2%
inhibition in vivo at 30 mg/kg (Mus musculus [19]): 43%

IC50 [1]: 48 nM
SMILES: COc1cc2nc(N3CCC(N4CCCC(O)C4)CC3)nc(Nc3ccc(Cl)cc3)c2cc1OC (stereo not given)

inhibition [13]: 11%
SMILES: COc1cc2nc(N3CCC(N4CCCC(CO)C4)CC3)nc(NC(=O)c3ccc(Cl)cc3)c2cc1OC (stereo not given)
